# Measurements gathered from unrelated publications.
# Protocols differ between the studies behind these lines.
# Observed: metabolic stability
# Species: rat
SMILES,system,conditions,quantity,result
O=c1[nH]c2ccccc2n1C1CCN(CCCC(c2ccc(F)cc2)c2ccc(F)cc2)CC1,liver microsomes,100 ng/mL,microsomal CLint,8.7 µL/min/mg
C[C@]12CC[C@H]3[C@@H](CCC4=CC(=O)CC[C@@]43C)[C@@H]1CC[C@@H]2O,liver microsomes,,microsomal CLint,893 µL/min/mg
Cc1[nH]c(C)c(S(=O)(=O)Nc2ccc(S(F)(F)(F)(F)F)cc2)c1C(=O)N1CCC(F)(F)C1,liver microsomes,,microsomal CLint,39 µL/min/mg
CC(C)CC(=O)OC[C@H]1O[C@@](C#N)(c2ccc3c(N)ncnn23)[C@H](O)[C@@H]1O,hepatocytes,5 µM,hepatocyte CLint,> 318 µL/min/10⁶ cells
NCCOCC(=O)N1CCCC(C(=O)NCc2nc(-c3ccc(-c4ccc(F)cc4)cc3)cs2)C1 (centres unmarked),liver microsomes,,scaled CLint,< 0.42 L/h/kg
Cc1[nH]c(C)c(S(=O)(=O)Nc2ccc(S(=O)(=O)F)c(Cl)c2)c1C(=O)N1CCC(F)(F)C1,liver microsomes,,microsomal CLint,63.7 µL/min/mg
C[C@]12CC[C@H]3[C@@H](CCC4=CC(=O)CC[C@@]43C)[C@@H]1CC[C@@H]2O,liver microsomes,"1 µM, pH 7.4",scaled CLint,150 L/h/kg
O=C1CCC(N2Cc3c(ccc4c3OCC43CCN(Cc4ccccc4)CC3)C2=O)C(=O)N1 (centres unmarked),liver microsomes,1 µM,scaled CLint,1.32 L/h/kg
